Assays:
[1] = system: Prunus dulcis; test: (§1) Inhibition of almond seed beta-galactosidase at 1 mM after 90 mins by spectrophotometric analysis
Method in brief: (§2)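 Each enzyme was screened with inhibitor at a single concentration of 1 mM, and percent inhibition was recorded. Reported values are the average of three sets of assays.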

[2] = as §1; set-up: species or system Prunus dulcis; method in brief: as §2
[3] = Non-competitive inhibition of Geobacillus toebii BK1 alpha-galactosidase after 90 mins by Lineweaver-Burke plot analysis
[4] = Competitive inhibition of yeast alpha-glucosidase after 90 mins by Lineweaver-Burke plot analysis; set-up: species or system Saccharomyces cerevisiae
[5] = system: Prunus dulcis; test: (§3) Inhibition of almond seed beta-glucosidase at 1 mM after 90 mins by spectrophotometric analysis; method in brief: as §2
[6] = as §3; set-up: species or system Prunus dulcis; method in brief: as §2
[7] = system: Prunus dulcis; test: (§4) Inhibition of almond seed N-Acetyl-beta-D-glucosaminidase at 1 mM after 90 mins by spectrophotometric analysis; method in brief: as §2
[8] = as §4; set-up: species or system Prunus dulcis; method in brief: as §2
[9] = Inhibition of yeast alpha-glucosidase after 90 mins by spectrophotometric analysis; set-up: species or system Saccharomyces cerevisiae
[10] = system: Prunus dulcis; test: (§5) Inhibition of almond seed alpha-galactosidase at 1 mM after 90 mins by spectrophotometric analysis; method in brief: as §2
[11] = as §5; set-up: species or system Prunus dulcis; method in brief: as §2
[12] = system: Prunus dulcis; test: (§6) Inhibition of almond seed alpha-mannosidase at 1 mM after 90 mins by spectrophotometric analysis; method in brief: as §2
[13] = as §6; set-up: species or system Prunus dulcis; method in brief: as §2
[14] = Inhibition of Geobacillus toebii BK1 alpha-galactosidase after 90 mins by spectrophotometric analysis
[15] = system: Geobacillus toebii; test: (§7) Inhibition of Geobacillus toebii BK1 alpha-galactosidase at 1 mM after 90 mins by spectrophotometric analysis; method in brief: as §2
[16] = as §7; method in brief: as §2
[17] = (§8) Inhibition of yeast alpha-glucosidase at 1 mM after 90 mins by spectrophotometric analysis; set-up: species or system Saccharomyces cerevisiae; method in brief: as §2
[18] = system: Saccharomyces cerevisiae; test: as §8; method in brief: as §2

C[C@H]1CC[C@@H](O)[C@@H](C(=O)O)N1
1150 µM: IC50 [9]
71 µM: Ki [4]
180 µM: IC50 [14]
26 µM: Ki [3]
< 50%: inhibition [1] | inhibition [5] | inhibition [7] | inhibition [10] | inhibition [12]
Not Active: Ki [2] | Ki [6] | Ki [8] | Ki [11] | Ki [13]

C[C@H]1CC[C@@H](O)[C@@H](CO)N1
< 50%: inhibition [1] | inhibition [5] | inhibition [7] | inhibition [10] | inhibition [12] | inhibition [15] | inhibition [18]
Not Active: Ki [2] | Ki [6] | Ki [8] | Ki [11] | Ki [13] | Ki [16] | Ki [17]

Source: ChEMBL document CHEMBL1275387, “Intramolecular reductive cyclization strategy to the synthesis of (-)-6-methyl-3-hydroxy-piperidine-2-carboxylic acid, (+)-6-methyl-(2-hydroxymethyl)-piperidine-3-ol and their glycosidase inhibitory activity” (Bioorg Med Chem, 2010)
